Sampled rows, rich in hits. Any-hit rate of the full collection: about 2.1%.
RanGTP-Impb inh = disruptors of Ran-importin-beta complex formation – biochemical, FRET, CFP-Ran, YFP-importin-beta, homogeneous, primary screen; inhibition, % (no concentration beside the values); hit rate 1.1% among 300,000; AID 2216; cell-free CFP-Ran/YFP-importin-beta FRET ratio;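 active = more than half of the replicate wells show a fall in the fluorescence ratio signal beyond about 16%, limit read from the data, passing the limit was not always enough; inconclusive = exactly half of the replicate wells pass the set limit; inactive = fewer than half of replicates pass the limit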
Runt-CBFb FRET = Runt domain-CBFb interaction inhibition | Q01196+Q13951 | Cerulean-Runt/Venus-CBFb FRET ratio 530/480, 1 h | inhibition, % at 20 µM | hit rate 0.46% among 220,000 | AID 1496;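 active = inhibition over about 50% at 20 µM in the single-dose screen, limit read from the data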
Target sequence (Q01196 whole entry, looked up, the tested form may be a part): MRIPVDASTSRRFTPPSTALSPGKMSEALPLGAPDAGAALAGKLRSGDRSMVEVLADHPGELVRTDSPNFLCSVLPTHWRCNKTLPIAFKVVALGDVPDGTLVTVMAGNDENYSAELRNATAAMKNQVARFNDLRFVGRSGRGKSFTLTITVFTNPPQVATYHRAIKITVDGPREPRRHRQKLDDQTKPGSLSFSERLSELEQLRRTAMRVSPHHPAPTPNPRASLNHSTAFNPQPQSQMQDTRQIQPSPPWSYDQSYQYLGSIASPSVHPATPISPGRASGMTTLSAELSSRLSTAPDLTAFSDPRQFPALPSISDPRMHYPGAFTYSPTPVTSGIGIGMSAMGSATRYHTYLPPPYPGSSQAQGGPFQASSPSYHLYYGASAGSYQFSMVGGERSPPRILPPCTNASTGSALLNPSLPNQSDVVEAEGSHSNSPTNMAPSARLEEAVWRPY
Target sequence (Q13951 whole entry, looked up, the tested form may be a part): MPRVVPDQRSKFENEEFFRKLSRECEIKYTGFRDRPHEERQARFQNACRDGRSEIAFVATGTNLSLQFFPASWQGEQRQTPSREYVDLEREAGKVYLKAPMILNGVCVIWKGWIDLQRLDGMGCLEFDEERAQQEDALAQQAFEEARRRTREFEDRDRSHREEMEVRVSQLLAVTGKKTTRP
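System: Cerulean-labeled Runt domain protein | Quantity: 100 nM of each labeled protein | Schedule: 1 h compound exposure, room temperature | Detection: Fluorescence energy transfer, 422 nm excitation, 530/480 nm emission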
MEX-5 binding = C. elegans MEX-5 TCR-2 RNA binding activity; hit rate 0.38% among 300,000; Q9XUB2; activity score (negative = inhibition of binding), % at 10 µM; MEX-5/FITC-TCR2 RNA binding, fluorescence polarization; active compounds read low;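 active = inhibition past about -25% in most replicates, and total fluorescence under double the plate's negative control median, limit read from the data; inconclusive = replicates evenly split on the limit, or fluorescence at least double controls; inactive = too little inhibition in most replicates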
Runt-SMMHC FRET = Runt domain-CBFb-SMMHC interaction inhibition | hit rate 0.74% among 220,000 | inhibition, % at 20 µM | Q01196+Q13951 | AID 1434 | Cerulean-Runt/Venus-CBFb-SMMHC FRET ratio 530/480, 1 h;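 active = mean inhibition across duplicate retests at 20 µM reaching about 50%, limit read from the data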;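 also: inhibitors lower the FRET ratio by blocking Runt binding to CBFb-SMMHC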
proKLK7 act = activates the human kallikrein-7 zymogen; P49862; purified proKLK7, EDANS-DABCYL substrate fluorescence; 100% is mature enzyme control, 0% vehicle; activation, % at 7 µM; hit rate 0.9% among 370,000; AID 652039;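 active = activation above the mean of all tested compounds plus 3 SD, computed per campaign excluding outliers beyond control limits, cut at about 13% in these data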
KLK7 act conf = confirmation of human kallikrein-7 zymogen activators | hit rate 68% among 3,200 | shares compounds with proKLK7 act | AID 686949 | activation, % at 7 µM | purified proKLK7, EDANS-DABCYL substrate fluorescence; scaled: vehicle 0, mature enzyme 100;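 active = activation, as change over the incubation, above the mean of all tested compounds plus 3 SD, cut at about 13% in these data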
EDANS-DABCYL int = optically interferes with EDANS-DABCYL signal, flagging KLK7 hits; shares compounds with proKLK7 act; EDANS-DABCYL substrate fluorescence interference, no enzyme, 4 h; solvent 0%, active enzyme control 100%; activation, % at 7 µM; hit rate 80% among 3,200; AID 686952;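 active = activation above the all-compound mean plus 3 SD, ignoring values outside control-based bounds, cut at about 4.8% in these data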;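 also: value is the 4 h activation minus the activation read at time zero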
EDANS interf = counter-screen for kallikrein-7 activators: EDANS-DABCYL interference, dose response; AID 720493; hit rate 20% among 250; EDANS-DABCYL peptide fluorescence interference, no enzyme; shares compounds with proKLK7 act; EC50, µM;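 active = compounds that raise the fluorescence signal in this interference counterscreen, with EC50 at or below 10 µM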;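 also: intact quenched peptide substrate alone read at 355 nm excitation and 520 nm emission; signal is fluorescence gain from T0 to T4 after four hours at room temperature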
Large screens that a line does not name were inactive (follow-up assays come after a bar, where shown).

COCCCNC(=O)c1cc2cc3cc(OC)ccc3nc2o1	RanGTP-Impb inh inconclusive, proKLK7 act 23 (no result: Runt-CBFb FRET, Runt-SMMHC FRET) | KLK7 act conf 23 | EDANS-DABCYL int 29
CCOc1ccc(-c2cc(C(=O)NCCCN3CCN(CC)CC3)c3ccccc3n2)cc1	RanGTP-Impb inh inconclusive, proKLK7 act 57 | KLK7 act conf inactive | EDANS-DABCYL int inactive
CCOC1=C2[C@H](c3ccc(CC)cc3)N(S(=O)(=O)c3ccc(C)cc3)C[C@H]2n2c(=O)n(-c3ccccc3)c(=O)n2C1	none (no result: RanGTP-Impb inh, Runt-CBFb FRET, MEX-5 binding, Runt-SMMHC FRET)
COC(=O)c1cc2c(s1)-c1ccccc1OC2	RanGTP-Impb inh inconclusive, proKLK7 act 82 | KLK7 act conf 76 | EDANS-DABCYL int 80
NS(=O)(=O)c1ccc(CCNC(=O)CN2CCN(S(=O)(=O)c3ccccc3F)CC2)cc1	none (no result: RanGTP-Impb inh, Runt-CBFb FRET, MEX-5 binding, Runt-SMMHC FRET)
CCN(CC)CCNC(=O)c1cc(-c2ccco2)nc2ccccc12	proKLK7 act 60 | KLK7 act conf 57 | EDANS-DABCYL int 73
CCN(CC)CCNC(=O)c1cc2cc3ccc(OC)cc3nc2o1	proKLK7 act 24 (no result: Runt-CBFb FRET, Runt-SMMHC FRET) | KLK7 act conf 76 | EDANS-DABCYL int 84
O=C1C2C3C=CC(C3)C2C(=O)N1c1ccccc1 (centres undefined)	none
N#Cc1c(NC(=O)COC(=O)c2nccnc2N)sc2c1CCCC2	proKLK7 act 17 (no result: Runt-CBFb FRET, Runt-SMMHC FRET) | KLK7 act conf 16 | EDANS-DABCYL int 13 | EDANS interf inactive
O=C(c1c[nH]c(C(=O)C(Cl)(Cl)Cl)c1)c1ccc(F)cc1Cl	none
Nn1c(SCC(=O)Nc2nccs2)nnc1-c1cc(-c2ccc(Cl)cc2)n[nH]1	none (no result: RanGTP-Impb inh, Runt-CBFb FRET, MEX-5 binding, Runt-SMMHC FRET)
O[C@H](COc1cc(F)cc(F)c1)CN1CCC(C(O)(c2ccccc2)c2ccccc2)CC1	none (no result: RanGTP-Impb inh, Runt-CBFb FRET, MEX-5 binding, Runt-SMMHC FRET)
COc1ccc(C2C=C(c3ccccc3)Nc3ncnn32)cc1 (centres undefined)	Runt-SMMHC FRET 62.6, proKLK7 act 52.5 | KLK7 act conf 71.2 | EDANS-DABCYL int 73.9
COc1ccc(C2C=C(C)Nc3ncnn32)cc1 (centres undefined)	none (no result: Runt-CBFb FRET, MEX-5 binding, Runt-SMMHC FRET)
COc1ccc(CN2C(=O)CN(S(C)(=O)=O)CC2(C)C(=O)NC(C)C)cc1OC (centres undefined)	none (no result: RanGTP-Impb inh, Runt-CBFb FRET, MEX-5 binding, Runt-SMMHC FRET)
COC(=O)c1ccc(C(=O)OC)c(NC(=O)C2CC2)c1	none
FC(F)(F)c1ccccc1C1C2=C(Nc3ncnn31)c1ccccc1CCC2 (centres undefined)	none (no result: RanGTP-Impb inh, MEX-5 binding, proKLK7 act)
Cc1cc(=O)oc2c(C)c(OCC(=O)N3CCN(C(=O)C4COc5ccccc5O4)CC3)ccc12 (centres undefined)	none (no result: Runt-CBFb FRET, Runt-SMMHC FRET)
O=C1CC(c2ccccc2)n2nc(N3C(=O)CCC3=O)nc2N1 (centres undefined)	none
CCn1ccnc1CN1CCCC(C(=O)c2ccc3cc(OC)ccc3c2)C1 (centres undefined)	proKLK7 act 35.9 | KLK7 act conf inactive | EDANS-DABCYL int inactive
CCOC(=O)C1CCN(C(=O)c2cc3c(s2)-c2ccccc2OC3)CC1	proKLK7 act 14 (no result: Runt-CBFb FRET, Runt-SMMHC FRET) | KLK7 act conf inactive | EDANS-DABCYL int inactive
COc1ccc(C(=O)CC2OC(=O)c3c2ccc(OC)c3OC)cc1 (centres undefined)	proKLK7 act 55 | KLK7 act conf 59 | EDANS-DABCYL int 79
N=c1c(C(=O)NCC2CCCO2)cc2c(=O)n3ccccc3nc2n1Cc1ccco1 (centres undefined)	RanGTP-Impb inh 73.2, proKLK7 act 15.1 (no result: Runt-CBFb FRET, Runt-SMMHC FRET) | KLK7 act conf 41.1 | EDANS-DABCYL int 37.9
O=C(O)c1ccccc1/C=N/NC(=O)c1cc(-c2ccco2)nc2ccccc12	proKLK7 act 15 | KLK7 act conf 29 | EDANS-DABCYL int 31
CCCCN(C)C(=O)c1cc2cc3cc(OC)ccc3nc2o1	RanGTP-Impb inh inconclusive
CCOC(=O)Nc1ccc2c(COC(=O)CNS(=O)(=O)c3ccc(NC(C)=O)cc3)cc(=O)oc2c1	proKLK7 act 98 | KLK7 act conf 127 | EDANS-DABCYL int 106
COc1ccc(C2C=C(c3ccc(C)c(C)c3)Nc3ncnn32)c(OC)c1OC (centres undefined)	proKLK7 act 18.1 | KLK7 act conf 23.8 | EDANS-DABCYL int 30.5
